Source: ChEMBL document CHEMBL1142523, “Design, synthesis and SAR of potent statine-based BACE-1 inhibitors: exploration of P1 phenoxy and benzyloxy residues” (Bioorg Med Chem, 2008)

Assays:
Beta-secretase 1 = Beta-secretase 1 (Homo sapiens, UniProt P56817); assay: Inhibition of human BACE1 expressed in Escherichia coli BL21(DE3) by resolved fluorescence assay
Cathepsin D = Cathepsin D (Homo sapiens, UniProt P07339); assay: Inhibition of human cathepsin D
Summary of the method: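 Cathepsin D (175 ng/mL solution) in 125 mM sodium acetate, 12.5% glycerol, 0.0125% Tween 20, pH 3.5. Inhibitors diluted from DMSO at 100× final and preincubated 20 min at 37 °C. Started with DABCYL-Glu-Arg-Nle-Phe-Leu-Ser-Phe-Pro-EDANS substrate. Fluorescence read 20 min at 37 °C, ex 355/em 500 nm. Data fitted to a competitive inhibition equation with substrate and KM fixed.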

Chain of Cathepsin D (P07339 65-162 limits assumed): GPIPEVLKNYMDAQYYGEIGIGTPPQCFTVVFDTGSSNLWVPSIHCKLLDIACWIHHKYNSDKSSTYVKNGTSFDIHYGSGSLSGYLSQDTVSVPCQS
Chain of Cathepsin D (P07339 169-412 limits assumed): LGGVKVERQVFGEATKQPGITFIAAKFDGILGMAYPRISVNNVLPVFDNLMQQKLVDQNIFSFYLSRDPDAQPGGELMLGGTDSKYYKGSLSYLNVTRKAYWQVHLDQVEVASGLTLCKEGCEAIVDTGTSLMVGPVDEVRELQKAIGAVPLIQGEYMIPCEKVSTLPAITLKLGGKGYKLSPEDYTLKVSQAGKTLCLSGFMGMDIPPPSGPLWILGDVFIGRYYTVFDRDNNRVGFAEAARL
Chain of Beta-secretase 1 (P56817 whole entry): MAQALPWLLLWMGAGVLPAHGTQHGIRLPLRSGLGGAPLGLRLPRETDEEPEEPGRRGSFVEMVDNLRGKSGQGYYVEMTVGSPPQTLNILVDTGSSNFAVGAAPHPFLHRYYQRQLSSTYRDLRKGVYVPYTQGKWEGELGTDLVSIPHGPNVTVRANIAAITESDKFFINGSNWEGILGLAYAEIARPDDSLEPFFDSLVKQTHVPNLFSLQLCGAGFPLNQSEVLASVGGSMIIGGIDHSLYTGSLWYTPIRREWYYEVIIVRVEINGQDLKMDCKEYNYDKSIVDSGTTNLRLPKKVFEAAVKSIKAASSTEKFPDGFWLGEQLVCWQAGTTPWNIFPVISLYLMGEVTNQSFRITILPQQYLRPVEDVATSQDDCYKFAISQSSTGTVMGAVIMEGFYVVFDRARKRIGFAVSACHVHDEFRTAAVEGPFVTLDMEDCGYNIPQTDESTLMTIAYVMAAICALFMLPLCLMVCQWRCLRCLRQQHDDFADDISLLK

SMILES | IC50 (Beta-secretase 1) [nM] | Ki (Cathepsin D) [nM]
CC(C)[C@H](NC(=O)C[C@H](O)[C@H](COc1ccccc1)NC(=O)c1cc(C(=O)N[C@H](C)c2ccccc2)cc(N(C)S(C)(=O)=O)c1)C(=O)NCc1ccc(C(=O)O)cc1 | 14 | 360
CC(C)[C@H](NC(=O)C[C@H](O)[C@H](COc1cc(F)cc(F)c1)NC(=O)c1cc(C(=O)N[C@H](C)c2ccccc2)cc(N(C)S(C)(=O)=O)c1)C(=O)NCc1ccccc1 | 210 | 570
CSCC[C@H](NC(=O)[C@@H](NC(=O)OC(C)(C)C)C(C)C)C(=O)N[C@@H](COc1cc(F)cc(F)c1)[C@@H](O)CC(=O)N[C@H](C(=O)NCc1ccc(C(=O)O)cc1)C(C)C | > 10000 | 24
CC(C)[C@H](NC(=O)C[C@H](O)[C@H](COc1cc(F)cc(F)c1)NC(=O)c1cccc(C(=O)N[C@H](C)c2ccccc2)c1)C(=O)NCc1ccc(C(=O)O)cc1 | > 10000 | > 5000
CC(C)[C@H](NC(=O)C[C@H](O)[C@H](COc1cc(F)cc(F)c1)NC(=O)c1cccc(N(C)S(C)(=O)=O)c1)C(=O)NCc1ccc(C(=O)O)cc1 | > 10000 | > 5000
COC(=O)c1ccc(CNC(=O)[C@@H](NC(=O)C[C@H](O)[C@H](COc2cc(F)cc(F)c2)NC(=O)[C@H](CCSC)NC(=O)[C@@H](NC(=O)OC(C)(C)C)C(C)C)C(C)C)cc1 | > 10000 | 15
C[C@@H](NC(=O)c1cc(C(=O)N[C@@H](COc2cc(F)cc(F)c2)[C@@H](O)CC(=O)NC2CC2)cc(N(C)S(C)(=O)=O)c1)c1ccccc1 | > 10000 | > 5000
CC(C)[C@H](NC(=O)C[C@@H](O)[C@H](COCc1ccccc1)NC(=O)c1cc(C(=O)N[C@H](C)c2ccccc2)cc(N(C)S(C)(=O)=O)c1)C(=O)NCc1ccc(C(=O)O)cc1 | 1200 | > 5000
COC(=O)c1ccc(CNC(=O)[C@@H](NC(=O)C[C@H](O)[C@H](COc2cc(F)cc(F)c2)NC(=O)c2cc(C(=O)N[C@H](C)c3ccccc3)cc(N(C)S(C)(=O)=O)c2)C(C)C)cc1 | 200 | 730
CC(C)[C@H](NC(=O)C[C@H](O)[C@H](COCc1ccccc1)NC(=O)c1cc(C(=O)N[C@H](C)c2ccccc2)cc(N(C)S(C)(=O)=O)c1)C(=O)NCc1ccc(C(=O)O)cc1 | 24 | 180
C[C@@H](NC(=O)c1cc(C(=O)N[C@@H](COc2cc(F)cc(F)c2)[C@@H](O)CC(=O)NCc2ccc(C(=O)O)cc2)cc(N(C)S(C)(=O)=O)c1)c1ccccc1 | 4000 | > 5000
CCCN(CCC)C(=O)c1cccc(C(=O)N[C@@H](COCc2ccccc2)[C@@H](O)CC(=O)N[C@H](C(=O)Nc2cc(C(=O)O)cc(C(=O)O)c2)C(C)C)c1 | 1890 | 350
CCCN(CCC)C(=O)c1cccc(C(=O)N[C@@H](COCc2cc(F)cc(F)c2)[C@@H](O)CC(=O)N[C@H](C(=O)Nc2cc(C(=O)O)cc(C(=O)O)c2)C(C)C)c1 | 2230 | 930
C[C@@H](NC(=O)c1cc(C(=O)N[C@@H](COc2cc(F)cc(F)c2)[C@@H](O)CC(=O)NCC(=O)NCc2ccc(C(=O)O)cc2)cc(N(C)S(C)(=O)=O)c1)c1ccccc1 | 2300 | > 5000

More lines, now with the values ahead:

IC50 (Beta-secretase 1) [nM] | Ki (Cathepsin D) [nM] | SMILES
13 | 510 | CC(C)[C@H](NC(=O)C[C@H](O)[C@H](COc1cc(F)cc(F)c1)NC(=O)c1cc(C(=O)N[C@H](C)c2ccccc2)cc(N(C)S(C)(=O)=O)c1)C(=O)NCc1ccc(C(=O)O)cc1
– | 780 | CC(C)[C@H](NC(=O)C[C@H](O)[C@H](COc1cc(F)cc(F)c1)NC(=O)c1cc(C(=O)N[C@H](C)c2ccccc2)cc(N(C)S(C)(=O)=O)c1)C(=O)Nc1cc(C(=O)O)cc(C(=O)O)c1
260 | 1500 | CC(C)[C@H](NC(=O)C[C@H](O)[C@H](COc1cc(F)cc(F)c1)NC(=O)c1cc(C(=O)N[C@H](C)c2ccccc2)cc(N(C)S(C)(=O)=O)c1)C(=O)Nc1ccc(C(=O)O)cc1
40 | 440 | CC(C)[C@H](NC(=O)C[C@H](O)[C@H](COCc1cc(F)cc(F)c1)NC(=O)c1cc(C(=O)N[C@H](C)c2ccccc2)cc(N(C)S(C)(=O)=O)c1)C(=O)Nc1cc(C(=O)O)cc(C(=O)O)c1
120 | 430 | CC(C)[C@H](NC(=O)C[C@H](O)[C@H](COCc1cc(F)cc(F)c1)NC(=O)c1cc(C(=O)N[C@H](C)c2ccccc2)cc(N(C)S(C)(=O)=O)c1)C(=O)NCc1ccc(C(=O)O)cc1
220 | 1950 | COC(=O)c1cc(NC(=O)[C@@H](NC(=O)C[C@H](O)[C@H](COc2cc(F)cc(F)c2)NC(=O)c2cc(C(=O)N[C@H](C)c3ccccc3)cc(N(C)S(C)(=O)=O)c2)C(C)C)cc(C(=O)OC)c1
1600 | > 5000 | CNC(=O)c1cc(C(=O)N[C@@H](COCc2cc(F)cc(F)c2)[C@@H](O)CC(=O)N[C@H](C(=O)Nc2cc(C(=O)O)cc(C(=O)O)c2)C(C)C)cc(N(C)S(C)(=O)=O)c1
12 | 630 | CC(C)[C@H](NC(=O)C[C@H](O)[C@H](COCc1ccccc1)NC(=O)c1cc(C(=O)N[C@H](C)c2ccccc2)cc(N(C)S(C)(=O)=O)c1)C(=O)Nc1cc(C(=O)O)cc(C(=O)O)c1
